Test results reported in ChEMBL document CHEMBL1150367, “High specific activity tritium-labeled N-(2-methoxybenzyl)-2,5-dimethoxy-4-iodophenethylamine (INBMeO): a high-affinity 5-HT2A receptor-selective agonist radioligand” (Bioorg Med Chem, 2008).

Tests used:
[1] = molecular target: T1, 5-hydroxytryptamine receptor 2A (Homo sapiens, UniProt P28223); test: Binding affinity to human 5HT2A receptor expressed in human A549 cells; format: cell-based; settings: for Bmax: tested as the 3H-labelled form
Outline: (§1)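 Incubated 60 min at 25 °C in 50 mM Tris, 4 mM MgCl2, pH 7.4, with 1% BSA. Nonspecific defined by 10 μM cinanserin; filtration and scintillation counting.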

[2] = molecular target: T1, 5-hydroxytryptamine receptor 2A; test: Binding affinity to human 5HT2A receptor expressed in human HEK293 cells; format: cell-based; settings: for Bmax: tested as the 3H-labelled form; outline: as §1
[3] = molecular target: T1, 5-hydroxytryptamine receptor 2A; test: Displacement of [3H]ketanserin from human 5HT2A receptor expressed in human A549 cells; format: cell-based
[4] = molecular target: T1, 5-hydroxytryptamine receptor 2A; test: Displacement of [3H]INBMeO from human 5HT2A receptor expressed in human A549 cells; format: cell-based
[5] = molecular target: T1, 5-hydroxytryptamine receptor 2A; test: Displacement of [3H]ketanserin from human 5HT2A receptor expressed in human HEK293 cells; format: cell-based
[6] = molecular target: T1, 5-hydroxytryptamine receptor 2A; test: Displacement of [3H]INBMeO from human 5HT2A receptor expressed in human HEK293 cells; format: cell-based
[7] = molecular target: 5-hydroxytryptamine receptor 2C (Homo sapiens, UniProt P28335); test: Binding affinity to 5HT2C receptor
[8] = molecular target: 5-hydroxytryptamine receptor 6 (Homo sapiens, UniProt P50406); test: Binding affinity to 5HT6 receptor
Mu-type opioid receptor = Mu-type opioid receptor (Homo sapiens, UniProt P35372); test: Binding affinity to mu opioid receptor
Histamine H1 receptor = Histamine H1 receptor (Homo sapiens, UniProt P35367); test: Binding affinity to histamine H1 receptor
[9] = molecular target: 5-hydroxytryptamine receptor 2B (Homo sapiens, UniProt P41595); test: Binding affinity to 5HT2B receptor
[10] = molecular target: Kappa-type opioid receptor (Homo sapiens, UniProt P41145); test: Binding affinity to kappa opioid receptor
[11] = molecular target: 5-hydroxytryptamine receptor 1A (Homo sapiens, UniProt P08908); test: Binding affinity to 5HT1A receptor
D(3) dopamine receptor = D(3) dopamine receptor (Homo sapiens, UniProt P35462); test: Binding affinity to dopamine D3 receptor
[12] = molecular target: 5-hydroxytryptamine receptor 7 (Homo sapiens, UniProt P34969); test: Binding affinity to 5HT7 receptor
Histamine H2 receptor = Histamine H2 receptor (Homo sapiens, UniProt P25021); test: Binding affinity to histamine H2 receptor
[13] = molecular target: 5-hydroxytryptamine receptor 1D (Homo sapiens, UniProt P28221); test: Binding affinity to 5HT1D receptor
[14] = molecular target: Alpha-1A adrenergic receptor (Homo sapiens, UniProt P35348); test: Binding affinity to alpha 1A adrenergic receptor
[15] = molecular target: Delta-type opioid receptor (Homo sapiens, UniProt P41143); test: Binding affinity to delta opioid receptor
[16] = molecular target: Sodium-dependent serotonin transporter (Homo sapiens, UniProt P31645); test: Binding affinity to serotonin uptake transporter
[17] = molecular target: 5-hydroxytryptamine receptor 5A (Homo sapiens, UniProt P47898); test: Binding affinity to 5HT5A receptor
[18] = molecular target: 5-hydroxytryptamine receptor 1B (Homo sapiens, UniProt P28222); test: Binding affinity to 5HT1B receptor
D(2) dopamine receptor = D(2) dopamine receptor (Homo sapiens, UniProt P14416); test: Binding affinity to dopamine D2 receptor
D(1A) dopamine receptor = D(1A) dopamine receptor (Homo sapiens, UniProt P21728); test: Binding affinity to dopamine D1 receptor
[19] = molecular target: 5-hydroxytryptamine receptor 3A (Homo sapiens, UniProt P46098); test: Binding affinity to 5HT3 receptor
[20] = molecular target: 5-hydroxytryptamine receptor 1E (Homo sapiens, UniProt P28566); test: Binding affinity to 5HT1E receptor
D(1B) dopamine receptor = D(1B) dopamine receptor (Homo sapiens, UniProt P21918); test: Binding affinity to dopamine D5 receptor
[21] = molecular target: Muscarinic acetylcholine receptor M1 (Homo sapiens, UniProt P11229); test: Binding affinity to muscarinic M1 receptor
[22] = molecular target: Muscarinic acetylcholine receptor M2 (Homo sapiens, UniProt P08172); test: Binding affinity to muscarinic M2 receptor
[23] = molecular target: Muscarinic acetylcholine receptor M3 (Homo sapiens, UniProt P20309); test: Binding affinity to muscarinic M3 receptor
[24] = molecular target: Muscarinic acetylcholine receptor M4 (Homo sapiens, UniProt P08173); test: Binding affinity to muscarinic M4 receptor
[25] = molecular target: Muscarinic acetylcholine receptor M5 (Homo sapiens, UniProt P08912); test: Binding affinity to muscarinic M5 receptor
Histamine H3 receptor = Histamine H3 receptor (Homo sapiens, UniProt Q9Y5N1); test: Binding affinity to histamine H3 receptor
[26] = molecular target: Sodium-dependent dopamine transporter (Homo sapiens, UniProt Q01959); test: Binding affinity to dopamine uptake transporter

T1 sequence (P28223 whole entry): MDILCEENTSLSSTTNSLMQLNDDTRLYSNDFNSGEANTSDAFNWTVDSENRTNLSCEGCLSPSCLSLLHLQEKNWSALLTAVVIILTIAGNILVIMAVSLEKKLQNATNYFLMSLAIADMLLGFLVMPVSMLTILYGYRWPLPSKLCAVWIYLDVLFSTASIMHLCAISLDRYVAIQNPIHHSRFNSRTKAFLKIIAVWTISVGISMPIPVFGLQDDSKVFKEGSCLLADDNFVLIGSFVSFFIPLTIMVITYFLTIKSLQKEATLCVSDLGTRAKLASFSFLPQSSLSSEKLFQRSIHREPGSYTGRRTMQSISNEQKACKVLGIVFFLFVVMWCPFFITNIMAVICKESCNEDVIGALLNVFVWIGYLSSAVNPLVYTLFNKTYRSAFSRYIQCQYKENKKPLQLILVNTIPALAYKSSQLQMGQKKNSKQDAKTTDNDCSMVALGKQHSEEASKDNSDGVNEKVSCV
5-hydroxytryptamine receptor 2C, sequence (P28335 whole entry): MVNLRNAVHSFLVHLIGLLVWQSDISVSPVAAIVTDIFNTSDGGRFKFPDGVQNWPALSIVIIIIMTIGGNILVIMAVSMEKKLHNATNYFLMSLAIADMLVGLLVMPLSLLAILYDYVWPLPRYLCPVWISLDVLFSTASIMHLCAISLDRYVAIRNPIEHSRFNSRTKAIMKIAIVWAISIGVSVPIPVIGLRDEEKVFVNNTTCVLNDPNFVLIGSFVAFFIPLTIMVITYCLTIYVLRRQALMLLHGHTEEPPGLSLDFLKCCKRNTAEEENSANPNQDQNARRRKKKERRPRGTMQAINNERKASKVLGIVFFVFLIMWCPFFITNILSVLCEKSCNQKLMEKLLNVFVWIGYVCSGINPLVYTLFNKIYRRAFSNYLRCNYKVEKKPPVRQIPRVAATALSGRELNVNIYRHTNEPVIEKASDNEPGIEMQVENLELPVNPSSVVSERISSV
Muscarinic acetylcholine receptor M5, sequence (P08912 whole entry): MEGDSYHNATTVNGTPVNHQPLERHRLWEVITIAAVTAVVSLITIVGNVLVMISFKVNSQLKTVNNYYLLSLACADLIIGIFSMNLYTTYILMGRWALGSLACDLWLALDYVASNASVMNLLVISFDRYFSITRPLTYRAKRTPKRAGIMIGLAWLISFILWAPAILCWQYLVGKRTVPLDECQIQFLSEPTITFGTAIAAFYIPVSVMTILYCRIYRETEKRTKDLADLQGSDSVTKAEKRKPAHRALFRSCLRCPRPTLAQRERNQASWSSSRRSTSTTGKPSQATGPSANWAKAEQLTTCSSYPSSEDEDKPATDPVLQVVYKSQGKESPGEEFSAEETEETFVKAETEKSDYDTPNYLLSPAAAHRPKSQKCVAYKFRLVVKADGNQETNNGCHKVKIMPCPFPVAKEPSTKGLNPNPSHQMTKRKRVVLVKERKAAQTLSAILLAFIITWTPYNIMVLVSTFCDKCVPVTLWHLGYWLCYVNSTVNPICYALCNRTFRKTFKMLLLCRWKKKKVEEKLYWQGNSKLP
Muscarinic acetylcholine receptor M2, sequence (P08172 whole entry): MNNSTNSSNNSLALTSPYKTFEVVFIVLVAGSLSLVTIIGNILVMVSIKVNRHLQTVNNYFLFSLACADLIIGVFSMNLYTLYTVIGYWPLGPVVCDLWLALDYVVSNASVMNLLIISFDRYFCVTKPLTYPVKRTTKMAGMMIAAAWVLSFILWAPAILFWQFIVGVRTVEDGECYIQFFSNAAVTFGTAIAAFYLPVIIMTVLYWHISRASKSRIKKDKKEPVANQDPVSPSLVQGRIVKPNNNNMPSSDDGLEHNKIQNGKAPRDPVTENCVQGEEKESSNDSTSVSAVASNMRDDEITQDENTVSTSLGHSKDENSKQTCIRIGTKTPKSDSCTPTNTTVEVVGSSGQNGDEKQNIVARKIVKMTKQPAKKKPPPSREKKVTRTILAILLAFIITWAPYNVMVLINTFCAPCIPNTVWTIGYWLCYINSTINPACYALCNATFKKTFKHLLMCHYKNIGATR
D(1B) dopamine receptor, sequence (P21918 whole entry): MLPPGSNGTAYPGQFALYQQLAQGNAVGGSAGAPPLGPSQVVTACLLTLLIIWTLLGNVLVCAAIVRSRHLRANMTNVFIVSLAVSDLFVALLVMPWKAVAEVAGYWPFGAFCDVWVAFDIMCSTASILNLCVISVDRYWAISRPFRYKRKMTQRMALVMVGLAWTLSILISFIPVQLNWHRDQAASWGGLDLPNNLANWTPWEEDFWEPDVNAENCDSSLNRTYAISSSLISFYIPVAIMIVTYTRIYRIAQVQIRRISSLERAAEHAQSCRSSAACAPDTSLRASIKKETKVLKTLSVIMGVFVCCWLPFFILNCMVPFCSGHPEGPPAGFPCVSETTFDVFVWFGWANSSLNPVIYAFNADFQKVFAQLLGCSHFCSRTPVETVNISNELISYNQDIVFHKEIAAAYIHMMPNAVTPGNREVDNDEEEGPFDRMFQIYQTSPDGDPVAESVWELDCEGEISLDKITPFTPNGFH
Histamine H1 receptor, sequence (P35367 whole entry): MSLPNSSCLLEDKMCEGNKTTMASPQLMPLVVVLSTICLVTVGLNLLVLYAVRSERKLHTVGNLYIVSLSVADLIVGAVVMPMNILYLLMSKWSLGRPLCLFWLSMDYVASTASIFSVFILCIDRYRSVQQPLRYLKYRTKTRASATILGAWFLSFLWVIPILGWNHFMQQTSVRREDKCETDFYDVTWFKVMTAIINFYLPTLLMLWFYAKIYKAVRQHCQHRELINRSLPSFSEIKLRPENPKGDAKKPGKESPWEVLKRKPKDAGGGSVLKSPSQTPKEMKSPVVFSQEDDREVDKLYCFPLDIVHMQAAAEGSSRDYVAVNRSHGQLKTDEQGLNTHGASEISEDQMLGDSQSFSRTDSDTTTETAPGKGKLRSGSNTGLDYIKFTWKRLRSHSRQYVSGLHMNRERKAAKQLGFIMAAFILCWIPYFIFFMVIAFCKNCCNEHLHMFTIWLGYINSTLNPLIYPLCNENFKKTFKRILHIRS
5-hydroxytryptamine receptor 7, sequence (P34969 whole entry): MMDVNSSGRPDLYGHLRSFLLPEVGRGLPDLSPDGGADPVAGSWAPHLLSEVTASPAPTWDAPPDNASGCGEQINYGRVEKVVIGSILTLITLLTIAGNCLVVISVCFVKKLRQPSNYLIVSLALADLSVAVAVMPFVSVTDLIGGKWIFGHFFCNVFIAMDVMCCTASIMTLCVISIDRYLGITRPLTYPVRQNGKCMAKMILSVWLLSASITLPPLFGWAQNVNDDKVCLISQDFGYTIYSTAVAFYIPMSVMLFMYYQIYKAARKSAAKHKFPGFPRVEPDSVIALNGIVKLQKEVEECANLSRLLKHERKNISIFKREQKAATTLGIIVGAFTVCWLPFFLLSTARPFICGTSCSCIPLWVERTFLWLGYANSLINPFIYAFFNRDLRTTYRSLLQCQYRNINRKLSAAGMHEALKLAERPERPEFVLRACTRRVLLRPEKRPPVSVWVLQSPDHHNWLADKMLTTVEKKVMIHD
Histamine H3 receptor, sequence (Q9Y5N1 whole entry): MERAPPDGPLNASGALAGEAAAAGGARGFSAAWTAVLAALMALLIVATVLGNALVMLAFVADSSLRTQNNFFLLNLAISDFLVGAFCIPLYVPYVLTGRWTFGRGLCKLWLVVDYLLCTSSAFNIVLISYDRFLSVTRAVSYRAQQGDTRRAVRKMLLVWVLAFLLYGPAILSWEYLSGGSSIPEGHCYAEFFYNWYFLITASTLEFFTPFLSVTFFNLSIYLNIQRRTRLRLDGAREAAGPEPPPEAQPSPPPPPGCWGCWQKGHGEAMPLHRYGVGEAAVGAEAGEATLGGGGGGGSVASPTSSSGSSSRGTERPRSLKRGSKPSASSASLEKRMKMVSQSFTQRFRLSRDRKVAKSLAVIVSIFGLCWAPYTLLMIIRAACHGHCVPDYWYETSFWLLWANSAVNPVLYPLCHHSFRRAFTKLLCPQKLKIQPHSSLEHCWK
5-hydroxytryptamine receptor 1E, sequence (P28566 whole entry): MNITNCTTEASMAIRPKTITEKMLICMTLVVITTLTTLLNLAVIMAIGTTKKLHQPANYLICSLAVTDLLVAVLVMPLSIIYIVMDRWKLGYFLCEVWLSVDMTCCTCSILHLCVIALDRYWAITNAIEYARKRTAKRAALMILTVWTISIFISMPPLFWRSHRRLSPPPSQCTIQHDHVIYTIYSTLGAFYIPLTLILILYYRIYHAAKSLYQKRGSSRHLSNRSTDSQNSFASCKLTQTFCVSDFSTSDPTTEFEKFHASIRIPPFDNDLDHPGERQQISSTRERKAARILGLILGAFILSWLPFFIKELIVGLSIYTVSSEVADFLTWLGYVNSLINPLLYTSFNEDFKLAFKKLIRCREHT
5-hydroxytryptamine receptor 1D, sequence (P28221 whole entry): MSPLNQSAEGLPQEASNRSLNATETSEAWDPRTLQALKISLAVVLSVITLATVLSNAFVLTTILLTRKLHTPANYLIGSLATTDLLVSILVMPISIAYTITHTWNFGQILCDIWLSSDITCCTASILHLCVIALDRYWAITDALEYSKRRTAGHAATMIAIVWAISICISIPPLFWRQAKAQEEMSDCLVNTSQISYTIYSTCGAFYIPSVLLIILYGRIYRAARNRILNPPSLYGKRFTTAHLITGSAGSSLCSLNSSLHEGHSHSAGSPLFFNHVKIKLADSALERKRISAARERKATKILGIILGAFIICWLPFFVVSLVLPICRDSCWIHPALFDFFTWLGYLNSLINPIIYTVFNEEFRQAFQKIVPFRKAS
5-hydroxytryptamine receptor 5A, sequence (P47898 whole entry): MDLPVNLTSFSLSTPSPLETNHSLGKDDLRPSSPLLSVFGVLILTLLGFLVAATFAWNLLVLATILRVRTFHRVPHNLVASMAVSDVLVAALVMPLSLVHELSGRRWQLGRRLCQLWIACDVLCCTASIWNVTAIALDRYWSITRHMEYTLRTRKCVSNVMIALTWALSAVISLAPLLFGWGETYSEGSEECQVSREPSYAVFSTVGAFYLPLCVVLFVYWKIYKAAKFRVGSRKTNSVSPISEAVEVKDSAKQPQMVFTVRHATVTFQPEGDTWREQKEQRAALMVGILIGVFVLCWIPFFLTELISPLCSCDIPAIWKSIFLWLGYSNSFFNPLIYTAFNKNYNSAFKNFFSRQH

**Q.** With `O=C(c1ccc(F)cc1)C1CCN(CCn2c(=O)[nH]c3ccccc3c2=O)CC1` as the molecule, how does the Bmax [1] read?
**A.** 890 fmol/mg

**Q.** What about the Bmax [2] of the same molecule?
**A.** 3260 fmol/mg

**Q.** Which results are given for `COc1cc(CCNCc2ccccc2OC)c(OC)cc1I`?
**A.** Bmax [1]: 480 fmol/mg; Bmax [2]: 2210 fmol/mg

**Q.** Which Ki [3] does the source give for `CN(C)CCCSc1ccccc1NC(=O)/C=C/c1ccccc1` [CINANSERIN] here?
**A.** 17 nM

**Q.** And the Ki [4]?
**A.** 24 nM

**Q.** And the Ki [5]?
**A.** 13 nM

**Q.** What about the Ki [6] of the same molecule?
**A.** 22 nM

**Q.** What does the source list for `[3H]C([3H])([3H])Oc1cc(I)c(OC)cc1CCNCc1ccccc1OC([3H])([3H])[3H]`?
**A.** Ki [7]: 2 nM; Ki [8]: 73 nM; Ki (Mu-type opioid receptor): 82 nM; Ki (Histamine H1 receptor): 189 nM; Ki [9]: 231 nM; Ki [10]: 288 nM; Ki [11]: > 500 nM; Ki (D(3) dopamine receptor): > 500 nM; Ki [12]: > 500 nM; Ki (Histamine H2 receptor): > 500 nM; Ki [13]: > 500 nM; Ki [14]: > 500 nM; Ki [15]: > 500 nM; Ki [16]: > 500 nM; Ki [17]: > 500 nM; Ki [18]: > 500 nM; Ki (D(2) dopamine receptor): > 500 nM; Ki (D(1A) dopamine receptor): > 500 nM; Ki [19]: > 500 nM; Ki [20]: > 500 nM; Ki (D(1B) dopamine receptor): > 500 nM; Ki [21]: > 500 nM; Ki [22]: > 500 nM; Ki [23]: > 500 nM; Ki [24]: > 500 nM; Ki [25]: > 500 nM; Ki (Histamine H3 receptor): > 500 nM; Ki [26]: > 500 nM; Kd [1]: 0.097 nM; Kd [2]: 0.15 nM
